# High-throughput results deposited in PubChem by Sanford-Burnham Center for Chemical Genomics.
# HKDC1 activator: increases human hexokinase HKDC1 activity; Q2TB90; recombinant HKDC1, G6PDH/diaphorase resazurin fluorescence; hits give low values; activity change, negative = activation, % at 20 µM; actives 0.056% (n = 340,000);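 active = activation of 40% or more at 20 µM, a change of -40% or lower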
#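 Material – in-house human HKDC1 enzyme, G6PDH and diaphorase coupling enzymes · Input – HKDC1 at 5 µg/mL final · Buffer or medium – pH 8.0 Tris with MgCl2 · Dosing – single compound dose of 20 µM, 1% DMSO final · Incubation – 90 min, room temperature · Technique – resorufin fluorescence from 100 µM resazurin, NADP 1 mM, Ex 525/Em 613 nm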
# * = called active by the depositor. A selection follows.
SMILES,HKDC1 activator
N#CC(C#N)=Cc1cc2ccccc2nc1N1CCCCC1,38
CCOC(=O)C1=C(Cc2ccc(F)cc2)C(=O)c2ccccc2C1=O,73
CC1=NOC(=O)/C1=C\c1ccc(-c2ccc(Cl)cc2Cl)o1,54
CCc1ccc2c(c1)C(NC(C)=O)C(=O)N2CCN1CCOCC1 (stereo not drawn),80
Cc1ccc(/C=C/c2nc3sc(C(=O)O)c(C)c3c(=O)[nH]2)cc1[N+](=O)[O-],47
CCC(Sc1nc(C)cc(C)n1)C(=O)NC1=NN=C(c2ccc(C)cc2)CS1 (stereo not drawn),-149*
Oc1ccc(Br)cc1CNc1cccc2cccnc12,40
Oc1ccc2ccccc2c1C=NC1CCCCC1,35
CC1=NOC(=O)/C1=C\c1ccc(-c2cccc(Cl)c2)o1,38
O=C1C(Cl)=C(NC(=O)c2ccccc2)C(=O)C(Cl)=C1NC(=O)c1ccccc1,43
CCOC(=O)/C=C(\C)Sc1cc(O)c2ccccc2c1O,57
Oc1ccc2ccccc2c1/C=N/c1nccs1,37
O=C(O)c1cccc(-c2ccc(/C=c3/sc4nc5ccccc5n4c3=O)o2)c1,48
CCCCNC(=O)c1sc(=S)n2c1[nH]c(=O)c1ccc(C(=O)NCCc3ccc(OC)c(OC)c3)cc12,48
O=C1C(=Cc2ccc(Br)o2)C(=O)c2ccccc21,36
O=C(O)c1cc(O)c2c(c1)[C@H]([C@H]1c3cc(C(=O)O)cc(O)c3C(=O)c3c(O[C@@H]4O[C@H](CO)[C@@H](O)[C@H](O)[C@H]4O)cccc31)c1cccc(OC3O[C@H](CO)[C@@H](O)[C@H](O)[C@H]3O)c1C2=O (stereo partly drawn),87
COc1ccc(CN2C=C3C(=O)C(C)(OC(=O)C4CCCC4)C(=O)C=C3C=C2c2ccsc2)cc1 (stereo not drawn),35
O=S(=O)(c1ccc(N=C2NN=C(c3cc(F)ccc3F)CS2)cc1)N1CCOCC1,-308*
Cc1ccc(-c2ccc(/C=C3\C(=O)ON=C3c3ccccc3)o2)c([N+](=O)[O-])c1,43
COc1ccc2c(c1)CCc1c(C(=O)N3CCCc4ccccc43)noc1-2,38
CCCCN(CCCC)C(=S)N/N=C/c1c(C)[nH]n(-c2ccccc2)c1=O,-41*
CCN(CC)c1ccc(/C=N/NC(=O)c2cccc(S(=O)(=O)Nc3ccccc3OC)c2)c(O)c1,-43*
CCCc1nc2oc3c(NCCOCCO)ncnc3c2c2c1COC(C)(C)C2,39
Oc1ccc2ccccc2c1C=Nc1ccccc1Br,38
CN(C)c1ccc(C=c2c3ccccc3n3c2cc(-c2ccccc2)[n+]3C)cc1,37
SMILES,HKDC1 activator
O=C(Nc1ccc2nc(-c3ccco3)c(-c3ccco3)nc2c1)N1CCN(c2ccccn2)CC1,57
NC(=S)N/N=C/c1ccc(Br)o1,-55*
CCOC(=O)c1c(C)[nH]c(C2=NNC(=Nc3ccc(OCC)cc3)SC2)c1C,-137*
COc1ccc(NC(=O)c2cc3ccccc3cc2O)cc1,38
COc1ccc(C2=CC3=C(Br)C(=O)C(C)(OC(=O)C4CCCC4)C(=O)C3=CO2)cc1 (stereo not drawn),53
O=C1OC(c2ccccc2)=N/C1=C/c1cccc(OC(=O)c2cccs2)c1,39
Cc1cc(C)c(S(=O)(=O)/N=C2/C=C(Sc3ncn[nH]3)C(=O)c3ccccc32)cc1C,64
COc1ccc([C@@H]2C[C@H](c3ccccc3)Oc3cc(OC)c(OC)c(OC)c32)cc1,37
CSc1nc(N)nc2c1ncn2CC(=O)N[C@H](C)c1cccc2ccccc12,-55*
CC(=O)c1cc(O)c2ccccc2c1O,44
COC(=O)c1sc(NC(=O)CSc2nc3nc(C)cc(C)n3n2)c(C(=O)OC)c1C,35
O=C1C=C(N(CCO)Cc2ccccc2)c2ccccc2C1=O,35
Cc1cc2c(N)cccc2nn1,35
Cc1cc(C)c(S(=O)(=O)/N=C2\C=C(Nc3ccc(C(=O)O)cc3)C(=O)c3ccccc32)c(C)c1,41
N=C1N(c2ccccc2)C(=S)C(=Nc2ccccc2)N1c1ccccc1,-77*
O=C1NN(c2ccccc2)C(=O)/C1=C/c1ccc(Sc2ccc(Cl)cc2)o1,42
O=C(O)c1ccccc1-c1c2cc(I)c(=O)c(I)c-2oc2c(I)c(O)c(I)cc12,69
CC(C)c1nc2oc3c(NCC4CCCO4)ncnc3c2c2c1COC(C)(C)C2 (stereo not drawn),40
CCCN(CCC)C(=O)c1cc([N+](=O)[O-])cc2c1-c1ccc([N+](=O)[O-])cc1C2=C(C#N)C#N,41
Nc1nc(-c2cccc(Br)c2)cs1,-65*
CCOC(=O)c1sc(NC(=O)CSc2nnc(Cc3ccccc3)o2)c(C#N)c1C,-40*
c1ccc2oc(C3=NNC(=NC4CC4)SC3)cc2c1,-47*
COCCNc1ccc([N+](=O)[O-])cc1C(=O)Nc1cccc(C)n1,-58*
O=C(NCCc1ccccc1)c1cnn2c(C(F)F)cc(C3CC3)nc12,47
